ChEMBL document CHEMBL2401628, “Low toxicity and unprecedented anti-osteoclast activity of a simple sulfur-containing gem-bisphosphonate: a comparative study” (Eur J Med Chem, 2013)
Calls of active or inactive are those of the source. The calls are words filed in the database; no cut-off is given here.

Tests used:
Hydroxyapatite = assay: Binding affinity to hydroxyapatite at 0.07 mmol up to 120 hrs by 31P NMR-spectroscopy relative to H3PO4
L929 [1] = assay: Cytotoxicity against mouse L929 cells assessed as reduction of cell viability at 100 uM after 72 hrs by neutral-red uptake assay; assay type: cell-based; conditions: l929, 72 h
In short: (§1)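 Mouse L929 fibroblasts in DMEM with 10% FCS, seeded 0.8 × 10³ cells/well and allowed to adhere 24 h. They were then exposed to serial dilutions of compound (stocks 10 mM in PBS pH 7.4) for 72 h; untreated medium served as negative control. Cells took up 0.4% neutral red diluted 1:80 for 2 h at 37 °C, and dye was extracted in 50% ethanol/1% acetic acid and read at 540 nm. Result is the OD ratio of treated to negative control, triplicate wells, 5 experiments.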

L929 [2] = assay: Cytotoxicity against mouse L929 cells assessed as reduction of cell viability at 10 to 100 uM after 72 hrs by neutral-red uptake assay; assay type: cell-based; conditions: l929, 72 h; in short: as §1
PBMC = assay: Antiosteoclast activity in human PBMC assessed as reduction of osteoclasts formation by measuring TRAcP positive multinucleated cells at 10 uM after 7 days; assay type: functional, cell-based
In short: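 Blood mononuclear cells from healthy donors, adhered 1 h, then cultured 7 days in osteoclast differentiation medium with drug added from the start. Cells were fixed in 3% paraformaldehyde/2% sucrose, permeabilized in 0.5% Triton, and stained for TRAcP for 60 min at 37 °C. TRAcP-positive multinucleated cells were counted as % of untreated differentiated cultures, duplicate wells, 4 cultures from 2 donors.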

Osteoclast [3] = assay: Proapoptotic activity in human osteoclasts at 10 uM after 7 days using Hoechst 33258 staining; assay type: functional, cell-based
In short: (§2)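 Blood mononuclear cells from donors were differentiated into osteoclasts for 7 days, then exposed to drug for a further 7 days. After fixing, cells were stained with phalloidin-TRITC 0.3 mg/mL plus Hoechst 33258 for 30 min at room temperature. Multinucleated F-actin-ring cells with apoptotic nuclear bodies were counted over the whole well as % of all multinucleated cells, duplicate wells, 4 cultures from 2 donors.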

L929 [4] = assay: Cytotoxicity against mouse L929 cells assessed as reduction of cell viability after 72 hrs by neutral-red uptake assay; assay type: cell-based; conditions: l929, 72 h; in short: as §1
Osteoclast [5] = assay: Induction of apoptosis in human osteoclasts at 100 uM after 7 days using Hoechst 33258 staining; assay type: functional, cell-based; in short: as §2
Osteoclast [6] = assay: Inhibition of human osteoclast-mediated type 1 bone collagen degradation assessed as release of europium-labeled collagen fragments at 0.1 uM after 7 days by time-resolved fluorescence assay; assay type: functional, cell-based
In short: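 Mononuclear cells were seeded on Europium-labelled human type I collagen and cultured 7 days in differentiation medium, then drug was added; total culture time was 14 days. Released fragments in supernatant were measured by time-resolved fluorescence (excitation 340 nm, emission 615 nm). Result is the RFU ratio of treated to untreated osteoclasts, quadruplicate wells, 2 donors.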

Osteoclast [7] = assay: Inhibition of human osteoclast-mediated type 1 bone collagen degradation assessed as release of europium-labeled collagen fragments at 10 uM after 7 days by time-resolved fluorescence assay; assay type: functional, cell-based
In short: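 Adherent monocytes from Ficoll-isolated peripheral blood of healthy donors were seeded on human type I bone collagen and differentiated in osteoclast medium for 7 days. They were then exposed to three drug concentrations until day 14. Supernatant was mixed with fluorophore-releasing reagent and Europium-labelled fragments were read by time-resolved fluorescence (ex 340, em 615 nm). Values are the RFU ratio of treated to untreated osteoclasts, from 2 donors in quadruplicate.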

Structure (SMILES) | Activity (Hydroxyapatite) [%] | Activity (L929 [1]) | Activity (L929 [2]) | inhibition (PBMC) | Activity (Osteoclast [3]) | Activity (L929 [4]) | Activity (Osteoclast [5]) | inhibition (Osteoclast [6]) | inhibition (Osteoclast [7])
O=P(O)(O)C(O)(Cn1ccnc1)P(=O)(O)O | 82 | – | – | – | – | – | – | – | –
O=P(O)(O)C(CSc1ccccc1)P(=O)(O)O | 34 | Toxic | Toxic | inactive | – | – | – | – | –
O=P(O)(O)C(CN1CCOCC1)P(=O)(O)O | 65 | Toxic | Toxic | Active | – | – | – | – | –
NCCC(O)(P(=O)(O)O)P(=O)(O)O [PAMIDRONIC ACID] | – | – | – | Active | inactive | Dose-dependent effect | Active | inactive | –
O=P(O)(O)C(CNc1ccccc1)P(=O)(O)O | 66 | Toxic | Toxic | Active | – | – | – | – | –
O=P(O)(O)C(CNc1ccccn1)P(=O)(O)O | 94 | – | – | Active | Active | Dose-dependent effect | Active | Active | Active
O=P(O)(O)C(CSCCO)P(=O)(O)O | 70 | Toxic | Toxic | Active | Active | – | Active | inactive | Active
